The values below come from ChEMBL document CHEMBL1155812, “Functionalized pyrrolidine inhibitors of human type II alpha-mannosidases as anti-cancer agents: optimizing the fit to the active site” (Bioorg Med Chem, 2008).

Data set [1] can be described thus: Growth inhibition of human LN18 cells at 300 uM after 24 hrs by MTT assay. As to conditions: LN-18, 24 h, read-out: GI. It counts as functional. A digest of the protocol: (§1)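 Cells seeded 2 days before in the same medium (glioblastoma lines in DMEM 4.5 g/l glucose, 5% FCS; HCEC with 10% FCS), then exposed to increasing concentrations for 24 h. MTT (5 mg/ml in PBS) was added without medium change for 2 h at 37 °C. Formazan was dissolved in isopropanol-HCl and read at 540 nm. Growth inhibition is the ratio of MTT reduction, treated to untreated. Triplicate wells.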
On the technique in general: Formazan colour is commonly taken as a measure of viable cells.

The nature of data set [2]: Growth inhibition of human HCEC at 300 uM after 24 hrs by MTT assay. As to conditions: HCEC cells, read-out: GI. Format: cell-based. An outline of the steps: as §1
A short description of data set [3]: Growth inhibition of human LNZ308 cells at 300 uM after 24 hrs by MTT assay. It counts as functional. As to conditions: LNZ308, 24 h, read-out: GI. A digest of the protocol:
as §1

In data set [4] the target is T1, Lysosomal alpha-mannosidase (Homo sapiens, UniProt O00754).
T1 sequence (O00754 whole entry): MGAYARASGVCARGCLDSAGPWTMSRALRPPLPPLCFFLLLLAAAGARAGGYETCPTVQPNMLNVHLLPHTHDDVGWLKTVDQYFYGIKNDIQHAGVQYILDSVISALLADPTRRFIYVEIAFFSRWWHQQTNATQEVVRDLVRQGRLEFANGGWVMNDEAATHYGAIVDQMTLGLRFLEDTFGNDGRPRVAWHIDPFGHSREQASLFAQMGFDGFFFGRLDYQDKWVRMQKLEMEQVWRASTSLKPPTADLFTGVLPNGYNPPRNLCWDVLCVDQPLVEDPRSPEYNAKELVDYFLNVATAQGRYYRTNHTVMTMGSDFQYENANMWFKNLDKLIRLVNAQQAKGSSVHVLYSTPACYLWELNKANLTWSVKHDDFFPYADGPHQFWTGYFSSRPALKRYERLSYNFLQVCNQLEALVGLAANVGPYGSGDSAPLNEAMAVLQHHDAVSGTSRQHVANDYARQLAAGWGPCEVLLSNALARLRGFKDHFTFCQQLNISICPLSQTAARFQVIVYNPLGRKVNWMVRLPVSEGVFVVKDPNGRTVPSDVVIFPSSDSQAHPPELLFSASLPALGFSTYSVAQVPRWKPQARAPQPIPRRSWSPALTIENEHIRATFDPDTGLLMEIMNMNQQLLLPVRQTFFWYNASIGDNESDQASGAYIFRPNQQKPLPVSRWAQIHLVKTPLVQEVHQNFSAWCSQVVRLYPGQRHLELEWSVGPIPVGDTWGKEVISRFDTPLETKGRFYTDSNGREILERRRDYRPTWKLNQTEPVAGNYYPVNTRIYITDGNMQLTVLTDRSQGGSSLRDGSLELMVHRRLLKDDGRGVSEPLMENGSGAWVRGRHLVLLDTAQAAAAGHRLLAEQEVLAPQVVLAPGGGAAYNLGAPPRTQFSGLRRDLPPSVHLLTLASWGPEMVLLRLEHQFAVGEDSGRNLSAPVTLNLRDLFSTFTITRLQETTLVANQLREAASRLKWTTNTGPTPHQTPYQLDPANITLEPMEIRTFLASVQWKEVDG
Nature of the data set: Inhibition of alpha-mannosidase in human LN18 cells. It counts as cell-based. An outline of the steps: (§2)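 Cell layers extracted in pH 5.0 phosphate buffer with 0.1% Triton X-100. Extracts were preincubated with increasing inhibitor concentrations (30 min, 37 °C), then given 4-methylumbelliferyl-α-D-mannopyranoside (150 µM final). Fluorescence increase (ex 360/em 460 nm) followed for 30 min at 37 °C. KM was determined first; IC50 and Ki were derived graphically. Swainsonine served as reference.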

In data set [5] the target is T1, Lysosomal alpha-mannosidase. Nature of the data set: Inhibition of alpha-mannosidase in human HCEC. Format: cell-based. An outline of the steps:
as §2

Data set [6] has the same target. Nature of the data set: Inhibition of alpha-mannosidase in human LNZ308 cells. Format: cell-based. An outline of the steps: as §2
A short description of data set [7]: Growth inhibition of human HCEC after 24 hrs by MTT assay. Format: cell-based. The note with it: for Activity: human, hcec. An outline of the steps: as §1
Data set [8] can be described thus: (§3) Growth inhibition of human LNZ308 cells after 24 hrs by MTT assay. Format: functional, cell-based. The note with it: LNZ308, 24 h. An outline of the steps: as §1
The test system of data set [9] is LNZ308. Put plainly: Decrease in incorporation of [3H]Mann into TCA-precipitable high molecular weight cellular molecule in human LNZ308 cells at 200 uM after 14 hrs. It counts as functional, cell-based. An outline of the steps: (§4)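 Cells given 200 µM inhibitor together with [2,3,4,5-3H]-L-Leu or [2,6-3H]-D-Mann (0.4 µCi/ml final). LNZ308 were seeded 10 h before a 14 h exposure; HCEC were exposed for 6 h. Incorporation measured by 10% TCA precipitation, solubilization in 0.1 N NaOH and beta counting. The Mann/Leu ratio of decrease, treated vs. control, was calculated. Triplicate wells, means ± SD.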

Another data set deals with HCEC. Nature of the data set: Decrease in incorporation of [3H]Mann into TCA-precipitable high molecular weight cellular molecule in human HCEC at 200 uM after 6 hrs. Format: functional, cell-based. A digest of the protocol:
as §4

Data set [10] is described as follows: (§5) Growth inhibition of human LN18 cells after 24 hrs by MTT assay. It counts as functional, cell-based. As to conditions: LN-18, 24 h. An outline of the steps:
as §1

The nature of data set [11]: Inhibition of drosophila golgi alpha-mannosidase 2. An outline of the steps: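 It was preincubated 30 min at 20 °C with inhibitor added in DMSO, then given p-nitrophenyl α-mannopyranoside, all at 10% final DMSO and 20 °C. Timed aliquots were stopped with equal-volume 0.5 M sodium carbonate and read at A405. Ki was fitted by nonlinear regression on the linear portion of the time course.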

The subject of data set [12] is LNZ308. Described as §3. Format: functional, cell-based. A digest of the protocol: as §1
A short description of data set [13]: Inhibition of jack bean alpha-mannosidase. Also noted: species or system Canavalia ensiformis. An outline of the steps: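 Jack bean enzyme (0.01–0.5 U/mL) preincubated 5 min at 20 °C with inhibitor, then reacted 20 min at 37 °C with increasing 4-nitrophenyl-α-D-mannopyranoside at pH 5.5. Stopped with 0.2 M borate pH 9.8; 4-nitrophenolate read at 410 nm. IC50 found graphically, or Ki and inhibition type from Lineweaver–Burk plots.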

The subject of a further data set is LN-18. Described as §5. It counts as functional, cell-based. An outline of the steps: as §1
The nature of data set [14]: Growth inhibition of melanoma cells. It counts as functional, cell-based. As to conditions: Melanoma tumor cell line.

Activity calls are given as the source filed them. No cut-off for these calls is given here.

For `O=C(OC[C@H](NC[C@H]1NC(=O)[C@H](O)[C@@H]1O)c1ccccc1)c1ccc(Br)cc1`, the inhibition of growth at 300 µM came to 59% in [1] and 51% in [3]. The inhibition at 24 h, 300 µM in data set [2] was 85%. Further, the 50% inhibitory concentration (IC50) in data set [4] came out at 750 µM; in [5] it was 75 µM; in [6] it was 150 µM.
Regarding `CN1C(=O)[C@H](O)[C@H](O)[C@H]1CN[C@@H](COC(=O)c1ccc(Br)cc1)c1ccccc1`, the IC50 is 100 µM in [7] (Homo sapiens, HCEC); 175 µM in data set [8]; 145 µM in data set [10]; 75 µM in [4]; 0.75 µM in data set [5]; 7.5 µM in data set [6]. The result in the data set on LNZ308 [9] and with HCEC was Active.
Regarding `OC[C@H](NC[C@H]1NC[C@H](O)[C@@H]1O)c1ccccc1`, the IC50 came out at 80 µM in data set [11], 50 µM in [4], 25 µM in data set [5] and 50 µM in data set [6]. Moreover, the inhibitory constant (Ki) in data set [11] came to 67 µM; in data set [4], 32.5 µM; in [5], 23.3 µM; in data set [6] it was 41.5 µM.
For the compound `CN1C(=O)[C@H](O)[C@H](O)[C@H]1CN[C@@H](CO)c1ccccc1`, the Activity entry in [7] is reported as “Not Active”. Moreover, the result with LNZ308 [12] and in the data set with LN-18 was inactive. The Ki in data set [13] turned out to be 0.206 µM; in data set [4] it was 3.2 µM; in [5], 0.67 µM; in [6] it was 0.55 µM. The IC50 in data set [4] stood at 2 µM; in [5], 0.5 µM; in data set [6] it was 0.5 µM.
In the case of `O[C@H]1[C@H]2[C@H](O)CCCN2C[C@H]1O` [TRIDOLGOSIR], the IC50 in data set [11] stood at 0.04 µM; in data set [13] it was 0.04 µM; in data set [4], 0.05 µM; in data set [5], 0.01 µM; in data set [6] it was 0.02 µM. In addition, the Ki in data set [11] came to 0.02 µM; in [13], 0.155 µM.
On to `O=C1N[C@H](CN[C@@H](CO)c2ccccc2)[C@@H](O)[C@H]1O`, for which the Activity result in data set [7] was “Not Active”. In addition, the result in the data set on LNZ308 [12] and in the data set on LN-18 was inactive. The compound further gave a Ki in data set [13] of 4 µM. Also, the IC50 stood at 350 µM in [4], 75 µM in [5] and 50 µM in data set [6].
On to `O=C(OC[C@H](NC[C@H]1NC[C@H](O)[C@@H]1O)c1ccccc1)c1ccc(Br)cc1`, for which the IC50 in data set [14] worked out at 125 µM; in data set [4] it was 200 µM; in data set [5] it was 75 µM; in data set [6] it was 75 µM.

In general, IC50 refers to the concentration that inhibits the measured activity by half. In general, Ki refers to the equilibrium dissociation constant of an inhibitor or competing ligand from its target.
